# Experimental data published in ChEMBL document CHEMBL1147557, “Glycosyltransferase activity can be selectively modulated by chemical modifications of acceptor substrates” (Bioorg Med Chem Lett, 2004).
# Activity calls are given as the source filed them. The rule behind the calls is not given here.
# T1: Beta-galactoside alpha-2,6-sialyltransferase 1 (Rattus norvegicus) (UniProt P13721)
# T1 sequence (whole entry): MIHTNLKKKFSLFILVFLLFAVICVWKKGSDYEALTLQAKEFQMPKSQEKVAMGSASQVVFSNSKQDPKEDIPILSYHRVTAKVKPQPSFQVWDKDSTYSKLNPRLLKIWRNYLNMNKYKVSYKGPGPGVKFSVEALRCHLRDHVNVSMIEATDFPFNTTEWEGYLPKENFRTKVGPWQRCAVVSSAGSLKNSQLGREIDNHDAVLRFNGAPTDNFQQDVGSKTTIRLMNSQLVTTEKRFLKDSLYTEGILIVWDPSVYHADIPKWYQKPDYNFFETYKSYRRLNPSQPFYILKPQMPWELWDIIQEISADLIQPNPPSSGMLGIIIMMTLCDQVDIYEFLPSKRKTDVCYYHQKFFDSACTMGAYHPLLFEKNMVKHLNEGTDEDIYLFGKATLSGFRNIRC
# B1: Beta-galactoside alpha-2,6-sialyltransferase 1 (Rattus norvegicus), P13721 (protein)
# chain: T1 sequence (whole entry)
# Experiments:
# [1] = molecular target: T1, Beta-galactoside alpha-2,6-sialyltransferase 1 (Rattus norvegicus); test: (§1) Kinetic parameter of sialylation by alpha-2,6-sialyltransferase
# Method in brief: (§2)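 Rat liver recombinant α-2,6-sialyltransferase transferring CMP-[14C]-Neu5Ac to LacNAc-based acceptors. Apparent kinetic parameters (Km, Vmax) were determined by previously reported assays. Vmax is expressed relative to unmodified LacNAc, which is set at 1.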
# [2] = test system: Alpha-(1,3)-fucosyltransferase 6 (Homo sapiens); test: Kinetic parameter of […] by fucosyltransferase 6 alpha 1,3
# [3] = test system: Alpha-(1,3)-fucosyltransferase 6 (Homo sapiens); test: Kinetic parameter of […] of compound by fucosyltransferase 6 alpha 1,3; Not active
# [4] = substrate: CNC(=O)[C@@H]1O[C@@H](OC)[C@@H](NC(C)=O)[C@@H](O)[C@@H]1O[C@@H]1O[C@@H](CO)[C@H](O)[C@H](O)C1O; test: (§3) Apparent kinetic parameter of sialylation by alpha-2,6-sialyltransferase; settings: Rattus norvegicus; method in brief: as §2
# [5] = substrate: COC[C@@H]1O[C@@H](OC)[C@@H](NC(C)=O)[C@@H](O)[C@@H]1O[C@@H]1O[C@@H](CO)[C@H](O)[C@H](O)[C@@H]1O; test: as §3; settings: Rattus norvegicus; method in brief: as §2
# [6] = substrate: COC[C@@H]1O[C@@H](OC)[C@@H](NC(C)=O)[C@@H](O)[C@@H]1O[C@@H]1O[C@@H](CO)[C@H](O)[C@H](O)[C@@H]1OC; test: as §3; settings: Rattus norvegicus; method in brief: as §2
# [7] = substrate: CO[C@@H]1O[C@@H](C(N)=O)[C@@H](O[C@@H]2O[C@@H](CO)[C@H](O)[C@H](O)[C@@H]2O)[C@H](O)[C@@H]1NC(C)=O; test: as §3; settings: Rattus norvegicus; method in brief: as §2
# [8] = substrate: CO[C@@H]1O[C@@H](CN)[C@@H](O[C@@H]2O[C@@H](CO)[C@H](O)[C@H](O)[C@@H]2O)[C@H](O)[C@@H]1NC(C)=O; test: as §3; settings: Rattus norvegicus; method in brief: as §2
# [9] = substrate: CO[C@@H]1O[C@@H](CNC(C)=O)[C@@H](O[C@@H]2O[C@@H](CO)[C@H](O)[C@H](O)[C@@H]2O)[C@H](O)[C@@H]1NC(C)=O; test: as §3; settings: Rattus norvegicus; method in brief: as §2
# [10] = substrate: CO[C@@H]1O[C@@H](CNC=O)[C@@H](O[C@@H]2O[C@@H](CO)[C@H](O)[C@H](O)[C@@H]2O)[C@H](O)[C@@H]1NC(C)=O; test: as §3; settings: Rattus norvegicus; method in brief: as §2
# [11] = substrate: CO[C@@H]1O[C@@H](CNC=O)[C@@H](O[C@@H]2O[C@@H](CO)[C@H](O)[C@H](O)[C@@H]2OC)[C@H](O)[C@@H]1NC(C)=O; test: as §3; settings: Rattus norvegicus; method in brief: as §2
# [12] = substrate: CO[C@@H]1O[C@@H](CNS(C)(=O)=O)[C@@H](O[C@@H]2O[C@@H](CO)[C@H](O)[C@H](O)[C@@H]2O)[C@H](O)[C@@H]1NC(C)=O; test: as §3; settings: Rattus norvegicus; method in brief: as §2
# [13] = substrate: CO[C@@H]1O[C@@H](CO)[C@@H](O[C@@H]2O[C@@H](CO)[C@H](O)[C@H](O)[C@@H]2O)[C@H](O)[C@@H]1NC(C)=O; test: as §3; settings: Rattus norvegicus; method in brief: as §2
# [14] = substrate: CO[C@@H]1O[C@@H](CO)[C@@H](O[C@@H]2O[C@@H](CO)[C@H](O)[C@H](O)[C@@H]2OC)[C@H](O)[C@@H]1NC(C)=O; test: as §3; settings: Rattus norvegicus; method in brief: as §2
# [15] = substrate: CO[C@@H]1O[C@@H](COS(C)(=O)=O)[C@@H](O[C@@H]2O[C@@H](CO)[C@H](O)[C@H](O)[C@@H]2O)[C@H](O)[C@@H]1NC(C)=O; test: as §3; settings: Rattus norvegicus; method in brief: as §2
# [16] = substrate: CNC(=O)[C@@H]1O[C@@H](OC)[C@@H](NC(C)=O)[C@@H](O)[C@@H]1O[C@@H]1O[C@@H](CO)[C@H](O)[C@H](O)C1O; test: as §1; settings: Rattus norvegicus; method in brief: as §2
# [17] = substrate: COC[C@@H]1O[C@@H](OC)[C@@H](NC(C)=O)[C@@H](O)[C@@H]1O[C@@H]1O[C@@H](CO)[C@H](O)[C@H](O)[C@@H]1O; test: as §1; settings: Rattus norvegicus; method in brief: as §2
# [18] = substrate: COC[C@@H]1O[C@@H](OC)[C@@H](NC(C)=O)[C@@H](O)[C@@H]1O[C@@H]1O[C@@H](CO)[C@H](O)[C@H](O)[C@@H]1OC; test: as §1; settings: Rattus norvegicus; method in brief: as §2
# [19] = substrate: CO[C@@H]1O[C@@H](C(N)=O)[C@@H](O[C@@H]2O[C@@H](CO)[C@H](O)[C@H](O)[C@@H]2O)[C@H](O)[C@@H]1NC(C)=O; test: as §1; settings: Rattus norvegicus; method in brief: as §2
# [20] = substrate: CO[C@@H]1O[C@@H](CN)[C@@H](O[C@@H]2O[C@@H](CO)[C@H](O)[C@H](O)[C@@H]2O)[C@H](O)[C@@H]1NC(C)=O; test: as §1; settings: Rattus norvegicus; method in brief: as §2
# [21] = substrate: CO[C@@H]1O[C@@H](CNC(C)=O)[C@@H](O[C@@H]2O[C@@H](CO)[C@H](O)[C@H](O)[C@@H]2O)[C@H](O)[C@@H]1NC(C)=O; test: as §1; settings: Rattus norvegicus; method in brief: as §2
# [22] = substrate: CO[C@@H]1O[C@@H](CNC=O)[C@@H](O[C@@H]2O[C@@H](CO)[C@H](O)[C@H](O)[C@@H]2O)[C@H](O)[C@@H]1NC(C)=O; test: as §1; settings: Rattus norvegicus; method in brief: as §2
# [23] = substrate: CO[C@@H]1O[C@@H](CNC=O)[C@@H](O[C@@H]2O[C@@H](CO)[C@H](O)[C@H](O)[C@@H]2OC)[C@H](O)[C@@H]1NC(C)=O; test: as §1; settings: Rattus norvegicus; method in brief: as §2
# [24] = substrate: CO[C@@H]1O[C@@H](CNS(C)(=O)=O)[C@@H](O[C@@H]2O[C@@H](CO)[C@H](O)[C@H](O)[C@@H]2O)[C@H](O)[C@@H]1NC(C)=O; test: as §1; settings: Rattus norvegicus; method in brief: as §2
# [25] = substrate: CO[C@@H]1O[C@@H](CO)[C@@H](O[C@@H]2O[C@@H](CO)[C@H](O)[C@H](O)[C@@H]2O)[C@H](O)[C@@H]1NC(C)=O; test: as §1; settings: Rattus norvegicus; method in brief: as §2
# [26] = substrate: CO[C@@H]1O[C@@H](CO)[C@@H](O[C@@H]2O[C@@H](CO)[C@H](O)[C@H](O)[C@@H]2OC)[C@H](O)[C@@H]1NC(C)=O; test: as §1; settings: Rattus norvegicus; method in brief: as §2
# [27] = substrate: CO[C@@H]1O[C@@H](COS(C)(=O)=O)[C@@H](O[C@@H]2O[C@@H](CO)[C@H](O)[C@H](O)[C@@H]2O)[C@H](O)[C@@H]1NC(C)=O; test: as §1; settings: Rattus norvegicus; method in brief: as §2
molecule,measurement,setting,value
COC(=O)[C@@H]1O[C@@H](OC)[C@@H](NC(C)=O)[C@@H](O)[C@@H]1O[C@@H]1O[C@@H](CO)[C@H](O)[C@H](O)[C@@H]1O,Vmax / Km,[1],0.2
same,Vmax / Km,[2],1.2
CNC(=O)[C@@H]1O[C@@H](OC)[C@@H](NC(C)=O)[C@@H](O)[C@@H]1O[C@@H]1O[C@@H](CO)[C@H](O)[C@H](O)C1O (some centres undefined),Vmax / Km,[1],0.08
same,Vmax / Km,[2],0.4
COC[C@@H]1O[C@@H](OC)[C@@H](NC(C)=O)[C@@H](O)[C@@H]1O[C@@H]1O[C@@H](CO)[C@H](O)[C@H](O)[C@@H]1O,Vmax / Km,[1],0.2
same,Vmax / Km,[2],4.5
CO[C@@H]1O[C@@H](CNC(C)=O)[C@@H](O[C@@H]2O[C@@H](CO)[C@H](O)[C@H](O)[C@@H]2O)[C@H](O)[C@@H]1NC(C)=O,Vmax / Km,[1],0.4
same,Vmax / Km,[2],6.8
CO[C@@H]1O[C@@H](C(N)=O)[C@@H](O[C@@H]2O[C@@H](CO)[C@H](O)[C@H](O)[C@@H]2O)[C@H](O)[C@@H]1NC(C)=O,Vmax / Km,[1],0.02
same,Vmax / Km,[3],inactive
CO[C@@H]1O[C@@H](CNC=O)[C@@H](O[C@@H]2O[C@@H](CO)[C@H](O)[C@H](O)[C@@H]2O)[C@H](O)[C@@H]1NC(C)=O,Vmax / Km,[1],1.5
same,Vmax / Km,[2],7.3
CO[C@@H]1O[C@@H](CNC=O)[C@@H](O[C@@H]2O[C@@H](CO)[C@H](O)[C@H](O)[C@@H]2OC)[C@H](O)[C@@H]1NC(C)=O,Vmax / Km,[1],0.3
same,Vmax / Km,[2],9.3
CO[C@@H]1O[C@@H](CNS(C)(=O)=O)[C@@H](O[C@@H]2O[C@@H](CO)[C@H](O)[C@H](O)[C@@H]2O)[C@H](O)[C@@H]1NC(C)=O,Vmax / Km,[1],0.9
same,Vmax / Km,[2],8.7
CO[C@@H]1O[C@@H](CO)[C@@H](O[C@@H]2O[C@@H](CO)[C@H](O)[C@H](O)[C@@H]2O)[C@H](O)[C@@H]1NC(C)=O,Vmax / Km,[1],0.6
CO[C@@H]1O[C@@H](CO)[C@@H](O[C@@H]2O[C@@H](CO)[C@H](O)[C@H](O)[C@@H]2OC)[C@H](O)[C@@H]1NC(C)=O,Vmax / Km,[1],0.2
same,Vmax / Km,[2],3.1
CO[C@@H]1O[C@@H](CN)[C@@H](O[C@@H]2O[C@@H](CO)[C@H](O)[C@H](O)[C@@H]2O)[C@H](O)[C@@H]1NC(C)=O,Vmax / Km,[1],0.08
same,Vmax / Km,[2],1.5
CO[C@@H]1O[C@@H](COS(C)(=O)=O)[C@@H](O[C@@H]2O[C@@H](CO)[C@H](O)[C@H](O)[C@@H]2O)[C@H](O)[C@@H]1NC(C)=O,Vmax / Km,[1],1.3
same,Vmax / Km,[2],3.6
COC[C@@H]1O[C@@H](OC)[C@@H](NC(C)=O)[C@@H](O)[C@@H]1O[C@@H]1O[C@@H](CO)[C@H](O)[C@H](O)[C@@H]1OC,Vmax / Km,[1],0.04
same,Vmax / Km,[2],6.7
B1,Km,[4],2400 µM
same,Km,[5],4300 µM
same,Km,[6],11200 µM
same,Km,[7],> 10000 µM
same,Km,[8],5800 µM
same,Km,[9],1400 µM
same,Km,[10],1100 µM
same,Km,[11],3100 µM
same,Km,[12],800 µM
same,Km,[13],1700 µM
same,Km,[14],4100 µM
same,Km,[15],700 µM
same,Vmax,[16],0.2
same,Vmax,[17],0.8
same,Vmax,[18],0.5
same,Vmax,[19],< 0.2
same,Vmax,[20],0.5
same,Vmax,[21],0.6
same,Vmax,[22],1.6
same,Vmax,[23],1
same,Vmax,[24],0.7
same,Vmax,[25],1
same,Vmax,[26],0.8
same,Vmax,[27],0.9
